pEC50: −log10 of the molar value.
What follows are compounds tested against T1, 5-hydroxytryptamine receptor 2A (Homo sapiens, UniProt P28223) (assay: Agonist activity at human 5HT2A receptor expressed in HEK293 cells assessed as calcium flux measured every sec for 3 mins by FLIPR assay). Conditions: hek293; call rule not given here.
Format: functional, cell-based

T1 sequence (P28223 whole entry): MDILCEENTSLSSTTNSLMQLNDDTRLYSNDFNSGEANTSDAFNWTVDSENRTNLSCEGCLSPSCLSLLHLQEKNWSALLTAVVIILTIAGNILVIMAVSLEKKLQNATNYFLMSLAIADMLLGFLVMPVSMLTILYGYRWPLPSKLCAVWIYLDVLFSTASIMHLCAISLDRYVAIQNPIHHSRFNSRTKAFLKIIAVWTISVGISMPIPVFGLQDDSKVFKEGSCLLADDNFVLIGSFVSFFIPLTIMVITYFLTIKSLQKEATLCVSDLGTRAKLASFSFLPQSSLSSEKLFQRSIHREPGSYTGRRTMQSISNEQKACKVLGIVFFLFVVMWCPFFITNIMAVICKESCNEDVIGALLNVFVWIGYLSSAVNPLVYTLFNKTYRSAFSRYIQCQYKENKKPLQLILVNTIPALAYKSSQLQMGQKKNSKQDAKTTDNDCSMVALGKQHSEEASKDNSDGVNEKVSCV

Row | Structure (SMILES) | EC50
1 | Cl.NC[C@@H]1C[C@H]1c1ccccc1OCC1CC1 | Not Active
2 | COc1ccc(-c2cccc(C)c2)cc1[C@H]1C[C@@H]1CN.Cl (racemic) | Not Active
3 | COc1ccc(-c2ccc(C)cc2)cc1[C@H]1C[C@@H]1CN.Cl (racemic) | Not Active
4 | COc1ccc(-c2ccccc2F)cc1[C@H]1C[C@@H]1CN.Cl (racemic) | Not Active
5 | COc1ccc(-c2cccc(F)c2)cc1[C@H]1C[C@@H]1CN.Cl (racemic) | Not Active
6 | COc1ccc(-c2ccc(F)cc2)cc1[C@H]1C[C@@H]1CN.Cl (racemic) | Not Active
7 | CCCCc1ccc(-c2ccc(OC)c([C@H]3C[C@@H]3CN)c2)cc1.Cl (racemic) | Not Active
8 | Cc1ccc(OCC(C)C)c([C@H]2C[C@@H]2CN)c1.Cl (racemic) | Not Active
9 | CCCCOc1ccc(C)cc1[C@H]1C[C@@H]1CN.Cl (racemic) | Not Active
10 | CCCOc1ccccc1[C@H]1C[C@@H]1CN.Cl (racemic) | Not Active
11 | CC(C)COc1ccccc1[C@H]1C[C@@H]1CN.Cl (racemic) | Not Active
12 | CCCCCOc1ccccc1[C@H]1C[C@@H]1CN.Cl (racemic) | Not Active
13 | Cl.NC[C@H]1C[C@@H]1c1ccccc1OCC1CC1 (racemic) | Not Active
14 | Cl.NC[C@H]1C[C@@H]1c1ccccc1OCC1CCC1 (racemic) | Not Active
15 | Cl.NC[C@H]1C[C@@H]1c1ccccc1OCC1CCCCC1 (racemic) | Not Active
16 | Cl.NC[C@H]1C[C@@H]1c1ccccc1OCc1ccccc1 (racemic) | Not Active
17 | COc1ccc(-c2ccccc2)cc1[C@H]1C[C@@H]1CN.Cl (racemic) | Not Active
18 | COc1ccc(-c2ccccc2C)cc1[C@H]1C[C@@H]1CN.Cl (racemic) | Not Active

Same assay, conditions: read-out: EC50

Row | Structure (SMILES) | pEC50
19 | NC[C@H]1C[C@@H]1c1cc(F)ccc1OCC1CC1 | 6.05
20 | CCOc1ccccc1[C@H]1C[C@@H]1CN (racemic) | 5.52

Each compound was assayed against T1, 5-hydroxytryptamine receptor 2A (assay: Agonist activity at human 5HT2A receptor expressed in HEK293 cells assessed as calcium flux measured every sec for 3 mins by FLIPR assay relative to 5HT). Conditions: not given.
Format: functional, cell-based
Summary of the method: (§1)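 Calcium flux (Gαq-mediated) in HEK-293 cells stably expressing human 5-HT2A, 5-HT2B or 5-HT2C (INI isoform). […] Racemic trans mixtures were tested unless otherwise stated.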

Row | Structure (SMILES) | Emax
21 | CCOc1ccccc1[C@H]1C[C@@H]1CN (racemic) | 64%

The compounds below were run against T2, 5-hydroxytryptamine receptor 2B (Homo sapiens, UniProt P41595) (assay: Agonist activity at human 5HT2B receptor expressed in HEK293 cells assessed as calcium flux measured every sec for 3 mins by FLIPR assay). Conditions: hek293.
T2 sequence (P41595 whole entry): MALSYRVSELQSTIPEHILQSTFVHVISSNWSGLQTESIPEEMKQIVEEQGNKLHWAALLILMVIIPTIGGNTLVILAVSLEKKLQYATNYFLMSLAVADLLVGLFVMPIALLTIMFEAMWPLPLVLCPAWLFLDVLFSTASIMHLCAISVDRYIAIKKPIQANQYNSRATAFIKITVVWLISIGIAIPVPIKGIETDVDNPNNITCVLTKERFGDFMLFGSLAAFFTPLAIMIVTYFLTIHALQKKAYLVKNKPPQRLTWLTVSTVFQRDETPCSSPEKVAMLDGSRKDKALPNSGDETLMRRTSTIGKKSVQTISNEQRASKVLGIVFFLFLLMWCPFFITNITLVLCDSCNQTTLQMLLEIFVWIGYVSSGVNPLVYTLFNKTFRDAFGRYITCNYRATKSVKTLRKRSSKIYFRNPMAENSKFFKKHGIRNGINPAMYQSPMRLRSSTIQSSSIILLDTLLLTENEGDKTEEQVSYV
Format: functional, cell-based

Row | Structure (SMILES) | EC50
22 | Cl.NC[C@@H]1C[C@H]1c1ccccc1OCC1CC1 | Not Active
23 | COc1ccc(-c2cccc(C)c2)cc1[C@H]1C[C@@H]1CN.Cl (racemic) | Not Active
24 | COc1ccc(-c2ccc(C)cc2)cc1[C@H]1C[C@@H]1CN.Cl (racemic) | Not Active
25 | COc1ccc(-c2ccccc2F)cc1[C@H]1C[C@@H]1CN.Cl (racemic) | Not Active
26 | COc1ccc(-c2cccc(F)c2)cc1[C@H]1C[C@@H]1CN.Cl (racemic) | Not Active
27 | COc1ccc(-c2ccc(F)cc2)cc1[C@H]1C[C@@H]1CN.Cl (racemic) | Not Active
28 | CCCCc1ccc(-c2ccc(OC)c([C@H]3C[C@@H]3CN)c2)cc1.Cl (racemic) | Not Active
29 | Cc1ccc(OCC(C)C)c([C@H]2C[C@@H]2CN)c1.Cl (racemic) | Not Active
30 | CCCCOc1ccc(C)cc1[C@H]1C[C@@H]1CN.Cl (racemic) | Not Active
31 | CC(C)COc1ccccc1[C@H]1C[C@@H]1CN.Cl (racemic) | Not Active
32 | CCCCCOc1ccccc1[C@H]1C[C@@H]1CN.Cl (racemic) | Not Active
33 | Cl.NC[C@H]1C[C@@H]1c1ccccc1OCC1CC1 (racemic) | Not Active
34 | Cl.NC[C@H]1C[C@@H]1c1ccccc1OCC1CCC1 (racemic) | Not Active
35 | Cl.NC[C@H]1C[C@@H]1c1ccccc1OCC1CCCCC1 (racemic) | Not Active
36 | COc1ccc(-c2ccccc2)cc1[C@H]1C[C@@H]1CN.Cl (racemic) | Not Active
37 | COc1ccc(-c2ccccc2C)cc1[C@H]1C[C@@H]1CN.Cl (racemic) | Not Active

Same assay, conditions: read-out: EC50

Row | Structure (SMILES) | pEC50
38 | NC[C@H]1C[C@@H]1c1cc(F)ccc1OCC1CC1 | 6.54
39 | CCOc1ccccc1[C@H]1C[C@@H]1CN (racemic) | 6.48
40 | CCCOc1ccccc1[C@H]1C[C@@H]1CN.Cl (racemic) | 6.52
41 | Cl.NC[C@H]1C[C@@H]1c1ccccc1OCc1ccccc1 (racemic) | 5.97

Each compound was assayed against T2, 5-hydroxytryptamine receptor 2B (assay: Agonist activity at human 5HT2B receptor expressed in HEK293 cells assessed as calcium flux measured every sec for 3 mins by FLIPR assay relative to 5HT). Conditions: not given.
Format: functional, cell-based
Summary of the method: as §1

Row | Structure (SMILES) | Emax
42 | CCOc1ccccc1[C@H]1C[C@@H]1CN (racemic) | 48%
43 | CCCOc1ccccc1[C@H]1C[C@@H]1CN.Cl (racemic) | 16%
44 | Cl.NC[C@H]1C[C@@H]1c1ccccc1OCc1ccccc1 (racemic) | 20%

What follows are compounds tested against T3, 5-hydroxytryptamine receptor 2C (Homo sapiens, UniProt P28335) (assay: Agonist activity at human 5HT2C receptor expressed in HEK293 cells assessed as calcium flux measured every sec for 3 mins by FLIPR assay). Conditions: hek293.
T3 sequence (P28335 whole entry): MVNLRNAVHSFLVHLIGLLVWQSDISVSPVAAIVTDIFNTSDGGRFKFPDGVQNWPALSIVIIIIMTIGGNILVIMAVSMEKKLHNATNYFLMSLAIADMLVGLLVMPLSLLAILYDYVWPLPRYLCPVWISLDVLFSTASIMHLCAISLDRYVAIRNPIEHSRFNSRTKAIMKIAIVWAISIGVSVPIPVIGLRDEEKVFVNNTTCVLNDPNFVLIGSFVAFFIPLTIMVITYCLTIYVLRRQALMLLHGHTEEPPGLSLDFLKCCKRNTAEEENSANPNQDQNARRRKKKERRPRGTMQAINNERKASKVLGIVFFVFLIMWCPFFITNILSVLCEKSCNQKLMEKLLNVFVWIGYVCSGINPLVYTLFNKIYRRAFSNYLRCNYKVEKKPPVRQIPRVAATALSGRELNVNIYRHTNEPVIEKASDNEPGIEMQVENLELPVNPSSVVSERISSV
Format: functional, cell-based

Row | Structure (SMILES) | EC50
45 | COc1ccc(-c2ccc(C)cc2)cc1[C@H]1C[C@@H]1CN.Cl (racemic) | Not Active
46 | CCCCc1ccc(-c2ccc(OC)c([C@H]3C[C@@H]3CN)c2)cc1.Cl (racemic) | Not Active
47 | Cc1ccc(OCC(C)C)c([C@H]2C[C@@H]2CN)c1.Cl (racemic) | Not Active
48 | CCCCOc1ccc(C)cc1[C@H]1C[C@@H]1CN.Cl (racemic) | Not Active
49 | CCCCCOc1ccccc1[C@H]1C[C@@H]1CN.Cl (racemic) | Not Active
50 | Cl.NC[C@H]1C[C@@H]1c1ccccc1OCC1CCCCC1 (racemic) | Not Active

Same assay, conditions: read-out: EC50

Row | Structure (SMILES) | pEC50
51 | Cl.NC[C@@H]1C[C@H]1c1ccccc1OCC1CC1 | 6.01
52 | NC[C@H]1C[C@@H]1c1cc(F)ccc1OCC1CC1 | 7.68
53 | COc1ccc(-c2cccc(C)c2)cc1[C@H]1C[C@@H]1CN.Cl (racemic) | 5.06
54 | COc1ccc(-c2ccccc2F)cc1[C@H]1C[C@@H]1CN.Cl (racemic) | 5.48
55 | COc1ccc(-c2cccc(F)c2)cc1[C@H]1C[C@@H]1CN.Cl (racemic) | 5.14
56 | COc1ccc(-c2ccc(F)cc2)cc1[C@H]1C[C@@H]1CN.Cl (racemic) | 5.66
57 | CCOc1ccccc1[C@H]1C[C@@H]1CN (racemic) | 7.74
58 | CCCOc1ccccc1[C@H]1C[C@@H]1CN.Cl (racemic) | 7.62
59 | CC(C)COc1ccccc1[C@H]1C[C@@H]1CN.Cl (racemic) | 6.60
60 | Cl.NC[C@H]1C[C@@H]1c1ccccc1OCC1CCC1 (racemic) | 5.92
61 | Cl.NC[C@H]1C[C@@H]1c1ccccc1OCc1ccccc1 (racemic) | 6.52
62 | COc1ccc(-c2ccccc2)cc1[C@H]1C[C@@H]1CN.Cl (racemic) | 5.42
63 | COc1ccc(-c2ccccc2C)cc1[C@H]1C[C@@H]1CN.Cl (racemic) | 5.46

What follows are compounds tested against T4, 5-hydroxytryptamine receptor 2C (Homo sapiens) (UniProt P28335) (assay: Agonist activity at human 5HT2C receptor expressed in HEK293 cells assessed as calcium flux measured every sec for 3 mins by FLIPR assay relative to 5HT). Conditions: not given.
T4 sequence (whole entry): T3 sequence (P28335 whole entry)
Format: functional, cell-based
Summary of the method: as §1

Row | Structure (SMILES) | Emax
64 | Cl.NC[C@@H]1C[C@H]1c1ccccc1OCC1CC1 | 51%
65 | NC[C@H]1C[C@@H]1c1ccccc1OCC1CC1 | 61%
66 | COc1ccc(-c2cccc(C)c2)cc1[C@H]1C[C@@H]1CN.Cl (racemic) | 69%
67 | COc1ccc(-c2ccccc2F)cc1[C@H]1C[C@@H]1CN.Cl (racemic) | 69%
68 | COc1ccc(-c2cccc(F)c2)cc1[C@H]1C[C@@H]1CN.Cl (racemic) | 59%
69 | COc1ccc(-c2ccc(F)cc2)cc1[C@H]1C[C@@H]1CN.Cl (racemic) | 83%
70 | CCOc1ccccc1[C@H]1C[C@@H]1CN (racemic) | 99%
71 | CCCOc1ccccc1[C@H]1C[C@@H]1CN.Cl (racemic) | 70%
72 | CC(C)COc1ccccc1[C@H]1C[C@@H]1CN.Cl (racemic) | 84%
73 | Cl.NC[C@H]1C[C@@H]1c1ccccc1OCC1CCC1 (racemic) | 31%
74 | Cl.NC[C@H]1C[C@@H]1c1ccccc1OCc1ccccc1 (racemic) | 74%
75 | COc1ccc(-c2ccccc2)cc1[C@H]1C[C@@H]1CN.Cl (racemic) | 64%
76 | COc1ccc(-c2ccccc2C)cc1[C@H]1C[C@@H]1CN.Cl (racemic) | 67%
77 | NC[C@H]1C[C@@H]1c1ccccc1OCC1CC1 (racemic) | 60%

Source: ChEMBL document CHEMBL2021856 (ACS Med Chem Lett, 2011)
